Assay outcomes from PubChem.
A selection: hits, their analogues and other compounds. The true share with any hit is near 4%.
UPR CHOP act = activators of apoptotic arm of unfolded protein response (CHOP); CHO-CHOP luciferase reporter, UPR activation, luminescence; percent of tunicamycin response over DMSO baseline; hit rate 0.34% among 330,000; activation, % at 10 µM; AID 449763;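 active = at 10 µM dose, activation of 40% or more, normalized to positive control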;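 note: 100% = tunicamycin at 10 µg/mL and 0% = DMSO alone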
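Assay system: CHO cells with stable CHOP pathway luciferase reporter; Buffer or medium: F12 plus 10% serum; Times: 16-18 h cell attachment, then 6 h compound exposure, 37 °C; Signal: luciferase luminescence; Read-out basis: percent activation relative to tunicamycin control; Control set: tunicamycin high control, DMSO low control.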
Granule exo inh = lytic granule exocytosis inhibition. TALL-104 LAMP-1 surface exposure, flow cytometry; cells stimulated with thapsigargin and PMA. inhibition, % at 10 µM. hit rate 0.66% among 360,000. AID 651702;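 active = inhibition above about 55%, limit read from the data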
XBP1 UPR activ = activators of adaptive arm of unfolded protein response (XBP1). CHO-XBP1 luciferase reporter, IRE1-XBP1 UPR activation, luminescence; percent of tunicamycin response, DMSO as zero. activation, % at 20 µM. hit rate 0.33% among 330,000;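 active = versus positive control, 20 µM dose yields 30% or more activation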;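 note: 100% = tunicamycin at 10 µg/mL and 0% = DMSO only wells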
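Material: CHO cell line with stable XBP1 luciferase reporter; buffer or medium: F12 medium containing 10% fetal bovine serum; compound: single point, 20 µM final compound, 1% DMSO; incubation: 6 h treatment, 37 °C; measured by: glow luminescence from Steady-Glo reagent; evaluation: activation, % of tunicamycin; control set: tunicamycin high, DMSO low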
Mdm2 MdmX PPI = inhibitors of human Mdm2/MdmX interaction; O15151+Q00987; SaOS-2 split-luciferase Mdm2/MdmX complementation, luminescence; inhibition, % at 8 µM; hit rate 3% among 330,000; AID 485346;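 active = inhibition of at least 50% at 8 µM in the primary screen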
ABHD5-PLIN5 inh = ABHD5-PLIN5 protein interaction inhibition | Q00G26+Q8WTS1 | Split G. princeps luciferase complementation, luminescence, 4 h | inhibition, % at 4 µM | hit rate 0.78% among 360,000 | AID 602281;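 active = inhibition above the mean inhibition across every tested compound plus 3 SD, cut at about 22% in these data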;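 note: 0% = DMSO only wells and the 100% control is not disclosed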
Target sequence (Q00G26 whole entry, looked up): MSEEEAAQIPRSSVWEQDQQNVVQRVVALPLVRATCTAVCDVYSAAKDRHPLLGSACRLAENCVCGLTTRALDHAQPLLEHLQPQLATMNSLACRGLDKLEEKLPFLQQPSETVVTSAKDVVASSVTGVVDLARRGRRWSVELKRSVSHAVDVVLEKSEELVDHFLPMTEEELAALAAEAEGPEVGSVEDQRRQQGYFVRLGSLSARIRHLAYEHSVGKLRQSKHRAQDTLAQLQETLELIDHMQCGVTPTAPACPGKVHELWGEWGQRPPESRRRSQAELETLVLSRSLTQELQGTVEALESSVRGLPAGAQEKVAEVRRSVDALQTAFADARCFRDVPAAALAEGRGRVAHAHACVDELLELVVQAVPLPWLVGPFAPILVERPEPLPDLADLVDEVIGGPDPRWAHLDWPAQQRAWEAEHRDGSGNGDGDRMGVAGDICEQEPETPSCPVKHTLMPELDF
Target sequence (Q8WTS1 whole entry, looked up): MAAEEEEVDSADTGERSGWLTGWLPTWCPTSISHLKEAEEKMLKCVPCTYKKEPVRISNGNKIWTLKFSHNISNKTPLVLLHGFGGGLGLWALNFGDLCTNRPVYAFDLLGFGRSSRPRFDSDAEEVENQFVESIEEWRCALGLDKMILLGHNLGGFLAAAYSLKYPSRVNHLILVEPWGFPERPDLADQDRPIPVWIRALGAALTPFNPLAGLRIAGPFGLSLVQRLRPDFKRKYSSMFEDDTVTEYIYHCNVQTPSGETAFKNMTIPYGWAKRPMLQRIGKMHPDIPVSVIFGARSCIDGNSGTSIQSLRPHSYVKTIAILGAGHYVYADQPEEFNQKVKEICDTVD
Mdm2 MdmX conf = confirmation of human Mdm2/MdmX interaction inhibitors. inhibition, % at 8 µM. Mdm2-MdmX binding, luminescent assay. hit rate 55% among 10,000. shares compounds with Mdm2 MdmX PPI. AID 489028; in the data active = inhibition above about 40%
Full FLuc ctr = full-length luciferase inhibition in Mdm2/MdmX counter-screen | shares compounds with Mdm2 MdmX PPI | SaOS-2 full-length luciferase counterscreen, luminescence | inhibition, % at 8 µM | hit rate 77% among 6,200 | AID 504607;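 active = mean inhibition at 8 µM reaching about 37%, which flags the compound as non-specific, limit read from the data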;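 note: p53-null SaOS-2 cells with luciferase driven by a doxycycline-inducible promoter; compound on cells about two nights before reading with doxycycline added after day one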
* marks the source's active call; other numbers are inactive results; . = no result given.

SMILES | UPR CHOP act | Granule exo inh | XBP1 UPR activ | Mdm2 MdmX PPI | ABHD5-PLIN5 inh | Mdm2 MdmX conf | Full FLuc ctr
O=C(NCCCn1ccnc1)C(=O)NCc1ccccc1 | -0.9 | -2.1 | -2.5 | -3.5 | -0.8 | . | .
CCn1c(Cc2ccccc2)nnc1SCC(=O)NC(C)(C)C | -0.5 | -1.8 | -0.3 | 0.0 | -2.4 | . | .
COc1ccc(OC)c(CN2CCN(C(=O)c3cccc(S(=O)(=O)Nc4ccc(F)cc4)c3)CC2)c1 | . | 8.6 | . | . | 0.5 | . | .
Cc1ccc(C(=O)Nc2cnc3ccccc3c2)cc1 | -9.7 | 0.2 | -6.2 | 81.7* | 0.4 | -1.6 | .
CC(=O)c1ccc(N2CCN(C(=O)c3ccc4ccccc4n3)CC2)cc1 | 1.6 | 2.2 | 4.2 | -19.7 | 2.5 | . | .
COC(=O)C1=C(C)N(c2ccc(Cl)cc2)/C(=C/c2cccs2)C1=O | 3.7 | 2.7 | 1.4 | -1.3 | 2.1 | . | .
O=C(CCCN1C(=O)/C(=C/c2cccs2)SC1=S)Nc1ccccc1O | -0.2 | 5.4 | -1.4 | 54.1* | 2.7 | 37.9 | 86.9*
CCc1ccc(CCC(=O)Nc2ncc(Cc3ccccc3Cl)s2)o1 | 1.6 | 1.9 | 11.1 | 66.4* | 3.0 | 51.3* | 79.6*
Cn1ccc2cc(-c3ccc4ncnc(NCc5cccs5)c4c3)ccc21 | 0.2 | 1.4 | 1.0 | 63.9* | 6.0 | 57.1* | 25.0
Cc1ccc(OCCn2cc(C(=S)N3CCCC3)c3ccccc32)cc1C | 0.4 | 2.1 | 0.9 | 95.7* | -8.2 | 91.5* | 54.4*
C[C@H](NC(=O)c1[nH]cnc1C(=O)Nc1ccc(CNC(=O)OC(C)(C)C)cc1)C(=O)OCc1ccccc1 | 6.3 | -1.5 | 0.8 | 80.1* | 5.3 | 14.2 | .
CC1CC(C)CN(CCCNC(=O)c2cc3c(s2)-c2ccccc2OC3)C1 (centres undefined) | 3.6 | 14.8 | -2.7 | 37.6 | -0.1 | . | .
C=CC[C@H](CC(=O)N(CCO)Cc1ccccc1)C(=O)N[C@@H](COC(=O)[C@@H](CC=C)Cc1ccc(F)cc1)Cc1c[nH]c2ccccc12 | 20.6 | 53.7 | -4.5 | 91.4* | 7.7 | 19.5 | .
COc1ccc(NC(=O)c2ccc(NC(=O)c3cccs3)cc2)cc1 | 1.1 | -0.2 | 7.4 | 66.8* | -6.3 | 26.3 | .
C=C1CCC[C@]2(C)C[C@H]3OC(=O)C(CN4CCOCC4)[C@H]3C[C@@H]12 (some centres undefined) | -2.4 | -1.6 | -1.3 | 30.5 | 5.3 | . | .
COc1ccc(NS(=O)(=O)c2cc(OC)ccc2NC(=O)c2cc(C)oc2C)cc1 | -1.1 | 2.3 | -7.8 | 51.5* | 9.5 | 60.6* | 48.5*
CCn1c(=O)cc(SCC(=O)N2CCN(C(=O)c3ccco3)CC2)c2ccccc21 | -0.7 | -2.3 | 1.7 | 53.2* | 6.2 | 32.1 | .
CCc1nc2ccccc2c(=O)n1NC(=O)c1c(O)c2cccc3c2n(c1=O)CCC3 | -2.0 | -2.8 | 5.6 | 17.4 | -1.6 | . | .
O=C(OCn1ncc(Cl)c(Cl)c1=O)c1ccc(F)cc1 | -10.9 | . | -5.1 | 93.2* | . | 100.2* | 50.4*
Cc1[nH]c2c(ccc3ccccc32)c1C1C(CCN)C1(C)C (centres undefined) | 0.9 | -2.7 | 7.4 | 60.9* | 20.2 | 40.3* | 77.1*
CN(CCOc1ccc(Cl)cc1)Cc1cccc(S(=O)(=O)N(C)C)c1 | 1.5 | 49.1 | 5.0 | 19.0 | 0.2 | . | .
COc1ccc(/C=C2\C(=O)NC(=O)c3ccccc32)cc1OC | . | -4.3 | . | . | -17.5 | . | .
COCCCN(C(=O)c1cc2c(s1)CCCCC2)c1c(N)n(Cc2ccccc2)c(=O)[nH]c1=O | 2.1 | -3.5 | -1.0 | 26.7 | -6.7 | . | .
NCCN1CCN(CC(=O)N2c3ccccc3C(=O)Nc3cccnc32)CC1 | -0.6 | -1.8 | -3.7 | -5.1 | 4.2 | . | .
CCCCCCc1cc2cc(C(=O)OCC)c(=O)oc2cc1O | 1.1 | 22.1 | 1.7 | 63.6* | 3.5 | 10.8 | .
SMILES | UPR CHOP act | Granule exo inh | XBP1 UPR activ | Mdm2 MdmX PPI | ABHD5-PLIN5 inh | Mdm2 MdmX conf | Full FLuc ctr
O=C(NCCCO)/C(=C/c1ccc(-c2cccc([N+](=O)[O-])c2)o1)NC(=O)c1ccccc1 | -0.3 | -0.4 | -2.3 | 22.9 | 7.9 | . | .
CC(=O)Nc1sc(NC(=O)c2ccc(Cl)cc2)nc1-c1cccs1 | 3.4 | -2.4 | 2.1 | 20.8 | -1.7 | . | .
O=C(c1cccc(S(=O)(=O)N2CCc3ccccc32)c1)N1CCN(c2ccccn2)CC1 | 1.3 | 0.0 | 0.2 | 84.7* | -0.9 | 83.8* | 38.9*
COc1ccc(NC(=O)c2nc(C)c(C3(C)CC(c4ccccc4)=NO3)s2)cc1 (centres undefined) | 0.4 | -8.8 | 9.3 | 59.3* | -0.6 | 57.6* | 71.7*
C=C1CCC[C@]2(C)C[C@H]3OC(=O)C(CN(Cc4ccc(OC)c(OC)c4)CC(C)O)[C@H]3CC12 (some centres undefined) | 0.7 | 11.3 | -4.2 | 67.7* | 11.0 | 48.0* | 39.8*
Cc1occc1C(=O)N(C)CC1CCCN(CCc2ccc(Cl)cc2)C1 (centres undefined) | . | 5.1 | . | . | -1.2 | . | .
COc1ccccc1Cn1c(=O)c2ccccc2n2c(SCc3csc(C)n3)nnc12 | -1.3 | -1.8 | 1.9 | 14.8 | -0.4 | . | .
Cc1ccnc2nc(C(=O)Nc3ccc4c(c3)OCO4)nn12 | -1.7 | -1.9 | -5.1 | 1.1 | 0.3 | . | .
COCCn1c(Cc2ccccc2)nnc1SCC(=O)N1CCCCC1C (centres undefined) | 1.4 | 0.1 | -0.2 | 15.1 | -0.8 | . | .
CCN1CCN(CCCNC(=O)c2ccc(/C=C3/Sc4ccccc4N(Cc4ccccc4F)C3=O)cc2)CC1 | 5.5 | 69.8* | 2.9 | 93.9* | 13.6 | 74.2* | 24.1
COc1cc(-c2cccc([C@H]3[C@@H]4C=CC[C@@H](C)[C@@H]4C(=O)N3Cc3ccccc3)c2)cc(OC)c1OC | 3.6 | 1.8 | 10.3 | 83.0* | -6.3 | 35.0 | .
Cc1nc(C(=O)O)sc1C1(C)CC(c2cccc([N+](=O)[O-])c2)=NO1 (centres undefined) | 0.3 | -2.2 | -0.2 | 10.8 | 0.1 | . | .
CCOc1ccc2nc(NC(=O)CC3Oc4ccccc4NC3=O)sc2c1 (centres undefined) | 0.4 | -1.0 | -2.0 | 62.3* | -0.8 | 33.9 | 63.4*
CC(C)(C)CN1CCNC[C@H]1Cc1cccc2ccccc12 | -2.0 | -3.1 | 0.3 | 28.6 | 3.9 | . | .
COc1ccccc1C(=O)O/N=C(\N)c1ccccn1 | -3.2 | 14.4 | -5.5 | 37.9 | 3.9 | . | .
COc1cccc(/C=N/NC(=O)c2ccc(-c3ccccc3)cc2)c1O | -3.2 | 59.0* | 2.8 | 76.3* | -3.1 | 77.0* | 23.0
COc1ccccc1-c1sc2ccccc2c1-c1ccc(OCCN2CCCCC2)cc1 | 5.2 | 29.6 | 5.5 | 66.6* | 18.1 | 44.1* | 55.1*
COc1ccc(-n2c(C)c(C(C)=O)c3cc(OC(C)=O)ccc32)cc1 | -0.9 | -6.7 | -1.5 | 81.9* | 2.9 | 86.2* | 6.4
COc1ccc(NC(=O)C2(c3ccc(NC(=O)c4ccc(OC)c(OC)c4)cc3)CCCC2)cc1 | 0.6 | -1.2 | -2.0 | 54.9* | 1.6 | 21.2 | .
Cc1ccc(CNc2oc(COc3ccccc3Cl)nc2C#N)cc1 | 0.9 | -8.8 | -3.8 | 23.2 | 0.5 | . | .
O=C(NC(NC(=S)Nc1ccccc1Cl)C(Cl)(Cl)Cl)c1cccc(Cl)c1 (centres undefined) | 25.5 | 10.7 | -1.7 | 97.3* | -0.6 | 94.9* | 22.0
O=C(NC(Cc1ccccc1)C(=O)N1CCN(S(=O)(=O)c2ccccc2)CC1)c1ccccc1 (centres undefined) | 0.3 | -2.2 | -3.2 | 23.4 | -3.2 | . | .
